For one series, the system named is NCI-H1993. The series is described as follows: Growth inhibition of human NCI-H1993 cells after 72 hrs by CCK-8 assay. The class given is functional, cell-based. Conditions: Homo sapiens, NCI-H1993, 72 h; call rule not given here. In general terms: Tetrazolium assays rely on reduction of a dye to a coloured formazan, in cell work by metabolically active cells.
The nature of series [1]: Drug recovery in monkey liver microsomes at 1 uM measured after 30 mins by LC-MS/MS analysis.
The target in series [2] is T1, Cytochrome P450 2C9 (Homo sapiens, UniProt P11712). The series is described as follows: (§1) Time dependent irreversible inhibition of CYP2C9 in human liver microsomes at 10 uM preincubated with compound followed by NADPH addition by LC-MS/MS analysis. The series is classed as ADME. As to conditions: microsomes, 10 µM. The method, boiled down:
(§2)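 HLM (0.2 mg/ml) with 10 µM compound were preincubated 0, 5, 10 or 20 min at 37°C with 1 mM NADPH or PBS. Substrate cocktail (halved concentrations) plus NADPH was then added for 10 min. Metabolites were measured by LC-MS/MS. Kobs is the slope of relative activity versus preincubation time.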

The target in series [3] is T2, CYP2D6 (Homo sapiens, UniProt P10635). The series is described as follows: (§3) Reversible inhibition of CYP2D6 in human liver microsomes at 10 uM after 20 mins in presence of NADPH by LC-MS/MS analysis. The series is classed as ADME. Conditions: liver microsomes. For orientation: Liver microsomes are a subcellular fraction often used to study metabolism.
Series [4] concerns Liver. In words: (§4) Drug recovery in rat liver microsomes at 1 uM measured after 30 mins by LC-MS/MS analysis. The series is classed as ADME, microsome. Conditions: microsomes, 0.5 h, 1 µM.
Series [5] concerns the target T3, Cytochrome P450 3A4 (Homo sapiens, UniProt P08684). The series is described as follows: (§5) Time dependent irreversible inhibition of CYP3A4 in human liver microsomes at 10 uM preincubated with compound followed by NADPH addition by LC-MS/MS analysis. As to conditions: microsomes, 10 µM. The series is classed as ADME. The essentials:
as §2

The target in series [6] is T4, CYP3A4 (Homo sapiens, UniProt P08684). In words: (§6) Reversible inhibition of CYP3A4 in human liver microsomes at 10 uM after 20 mins in presence of NADPH by LC-MS/MS analysis. The class given is ADME. Conditions: liver microsomes.
Series [7] is described as follows: Intrinsic clearance in rat liver microsomes assessed per mg protein at 1 uM preincubated for 5 mins followed by NADPH addition measured after 5 to 30 mins by LC-MS/MS analysis. The class given is ADME, microsome. Conditions: read-out: CLH. The essentials:
(§7)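 Microsomes (0.5 mg/ml) with 1 µM compound were preincubated 5 min at 37°C in 100 mM phosphate buffer pH 7.4, then started with 1 mM NADPH. Samples were taken at 0, 5, 10 and 30 min, quenched with acetonitrile/tinidazole and run by LC-MS/MS. CLint = k / microsomal protein concentration. Midazolam was the positive control.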

A short description of series [8]: (§8) Drug recovery in human liver microsomes at 1 uM measured after 30 mins by LC-MS/MS analysis. The series is classed as ADME, microsome. As to conditions: liver microsomes, read-out: Drug recovery. The method, boiled down: (§9)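 Liver microsomes (0.5 mg/ml) were incubated with 1 µM compound at 37°C in 100 mM phosphate buffer pH 7.4 without NADPH for 30 min. Reactions were quenched with acetonitrile/tinidazole internal standard and analysed by LC-MS/MS. Recovery (%) was taken from the compound/internal standard peak area ratio.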

Series [9] addresses T5, CYP1A2 (Homo sapiens, UniProt P05177).
T5 sequence (P05177 whole entry): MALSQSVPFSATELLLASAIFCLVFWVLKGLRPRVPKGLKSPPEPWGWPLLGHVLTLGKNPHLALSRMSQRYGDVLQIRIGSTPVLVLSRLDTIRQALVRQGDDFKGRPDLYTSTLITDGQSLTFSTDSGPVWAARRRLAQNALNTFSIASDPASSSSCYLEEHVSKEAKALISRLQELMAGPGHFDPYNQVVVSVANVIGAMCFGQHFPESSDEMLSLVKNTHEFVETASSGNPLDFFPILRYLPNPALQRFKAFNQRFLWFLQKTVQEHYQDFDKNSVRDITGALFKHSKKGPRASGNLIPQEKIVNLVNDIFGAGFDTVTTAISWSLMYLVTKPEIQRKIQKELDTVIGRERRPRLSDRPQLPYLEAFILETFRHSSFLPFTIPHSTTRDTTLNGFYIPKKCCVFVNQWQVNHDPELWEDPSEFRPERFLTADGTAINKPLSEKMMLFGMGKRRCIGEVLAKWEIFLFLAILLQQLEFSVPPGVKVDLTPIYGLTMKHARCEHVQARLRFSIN
In words: Reversible inhibition of CYP1A2 in human liver microsomes at 10 uM after 20 mins in presence of NADPH by LC-MS/MS analysis. The series is classed as ADME.

The nature of series [10]: Intrinsic clearance in monkey liver microsomes assessed per mg protein at 1 uM preincubated for 5 mins followed by NADPH addition measured after 5 to 30 mins by LC-MS/MS analysis. Conditions: liver microsomes; read-out: CLH.
The target in series [11] is T6, CYP2C19 (Homo sapiens, UniProt P33261). The series is described as follows: (§10) Reversible inhibition of CYP2C19 in human liver microsomes at 10 uM after 20 mins in presence of NADPH by LC-MS/MS analysis. The class given is ADME. As to conditions: liver microsomes.
A further series has as its system SNU-5. The series is described as follows: Growth inhibition of human SNU5 cells after 72 hrs by CCK-8 assay. The series is classed as functional, cell-based. As to conditions: Homo sapiens, SNU-5, 72 h.
Series [12] has as its target T7, Cytochrome P450 2D6 (Homo sapiens, UniProt P10635). In words: (§11) Time dependent irreversible inhibition of CYP2D6 in human liver microsomes at 10 uM preincubated with compound followed by NADPH addition by LC-MS/MS analysis. The series is classed as ADME. As to conditions: microsomes, 10 µM. The essentials:
as §2

For another series, the target named is Cytochrome P450 1A2 (Homo sapiens, UniProt P05177). In words: (§12) Time dependent irreversible inhibition of CYP1A2 in human liver microsomes at 10 uM preincubated with compound followed by NADPH addition by LC-MS/MS analysis. The series is classed as ADME. Conditions: microsomes, 10 µM. The essentials:
as §2

Series [13] in a line: Intrinsic clearance in human liver microsomes assessed per mg protein at 1 uM preincubated for 5 mins followed by NADPH addition measured after 5 to 30 mins by LC-MS/MS analysis. The series is classed as ADME, microsome. As to conditions: read-out: CLH. The method, boiled down:
as §7

The target of series [14] is T8, CYP2C9 (Homo sapiens, UniProt P11712). In words: (§13) Reversible inhibition of CYP2C9 in human liver microsomes at 10 uM after 20 mins by in presence of NADPH LC-MS/MS analysis. The class given is ADME. Conditions: liver microsomes.
Series [15] addresses T8, CYP2C9. Described as §1. The class given is ADME. As to conditions: liver microsomes. The essentials:
as §2

The target of series [16] is T7, Cytochrome P450 2D6. The description is as §3. The series is classed as ADME. Conditions: microsomes, 20 min, 10 µM.
Series [17] can be described thus: as §4. As to conditions: liver microsomes, read-out: Drug recovery. The series is classed as ADME, microsome.
For series [18], the target named is T4, CYP3A4. Described as §5. Conditions: liver microsomes. The series is classed as ADME. The essentials: as §2
Series [19] deals with T3, Cytochrome P450 3A4. Described as §6. The series is classed as ADME. As to conditions: microsomes, 20 min, 10 µM.
For series [20], the target named is T6, CYP2C19. In words: Time dependent irreversible inhibition of CYP2C19 in human liver microsomes at 10 uM preincubated with compound followed by NADPH addition by LC-MS/MS analysis. The series is classed as ADME. The essentials: as §2
The target in another series is Cytochrome P450 2C19 (Homo sapiens, UniProt P33261). The description is as §10. The series is classed as ADME. Conditions: microsomes, 20 min, 10 µM.
For series [21], the target named is T2, CYP2D6. Described as §11. The series is classed as ADME. As to conditions: liver microsomes. The essentials: as §2
In series [22] the target is T5, CYP1A2. The series is described as §12. The series is classed as ADME. As to conditions: liver microsomes. The essentials:
as §2

In series [23] the target is T1, Cytochrome P450 2C9. Described as §13. The class given is ADME. As to conditions: microsomes, 20 min, 10 µM.
In series [24] the test system is Liver. The description is as §8. As to conditions: microsomes, 0.5 h, 1 µM. The class given is ADME, microsome. The essentials:
as §9

T8 sequence (P11712 whole entry): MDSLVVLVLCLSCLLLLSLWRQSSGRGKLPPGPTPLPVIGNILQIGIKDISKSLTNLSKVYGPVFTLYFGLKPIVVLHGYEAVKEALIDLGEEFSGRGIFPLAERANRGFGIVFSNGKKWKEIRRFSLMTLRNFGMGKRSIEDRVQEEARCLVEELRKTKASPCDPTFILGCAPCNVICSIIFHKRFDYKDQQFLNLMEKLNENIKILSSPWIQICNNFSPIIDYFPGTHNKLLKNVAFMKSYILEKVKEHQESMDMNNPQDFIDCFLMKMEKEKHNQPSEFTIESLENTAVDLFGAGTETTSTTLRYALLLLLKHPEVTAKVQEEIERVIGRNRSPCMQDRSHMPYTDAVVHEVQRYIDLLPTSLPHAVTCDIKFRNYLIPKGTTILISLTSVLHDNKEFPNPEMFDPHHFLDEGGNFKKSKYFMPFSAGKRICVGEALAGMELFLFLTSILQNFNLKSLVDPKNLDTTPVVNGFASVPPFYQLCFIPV
T1 sequence (P11712 whole entry): as above
T4 sequence (P08684 whole entry): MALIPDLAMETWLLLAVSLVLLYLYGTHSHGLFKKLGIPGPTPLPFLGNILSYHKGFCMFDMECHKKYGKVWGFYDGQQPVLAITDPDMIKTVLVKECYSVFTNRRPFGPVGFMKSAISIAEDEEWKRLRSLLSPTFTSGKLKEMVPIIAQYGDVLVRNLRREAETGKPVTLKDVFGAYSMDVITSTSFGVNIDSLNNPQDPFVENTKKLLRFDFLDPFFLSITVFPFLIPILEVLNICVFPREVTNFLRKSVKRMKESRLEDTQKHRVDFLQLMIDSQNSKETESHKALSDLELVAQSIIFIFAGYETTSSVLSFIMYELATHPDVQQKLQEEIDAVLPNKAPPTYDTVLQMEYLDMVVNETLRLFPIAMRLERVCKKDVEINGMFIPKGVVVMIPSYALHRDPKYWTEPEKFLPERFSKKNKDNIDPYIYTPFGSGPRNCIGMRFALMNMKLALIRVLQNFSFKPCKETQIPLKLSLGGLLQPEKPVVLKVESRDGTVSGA
T3 sequence (P08684 whole entry): as above
T7 sequence (P10635 whole entry): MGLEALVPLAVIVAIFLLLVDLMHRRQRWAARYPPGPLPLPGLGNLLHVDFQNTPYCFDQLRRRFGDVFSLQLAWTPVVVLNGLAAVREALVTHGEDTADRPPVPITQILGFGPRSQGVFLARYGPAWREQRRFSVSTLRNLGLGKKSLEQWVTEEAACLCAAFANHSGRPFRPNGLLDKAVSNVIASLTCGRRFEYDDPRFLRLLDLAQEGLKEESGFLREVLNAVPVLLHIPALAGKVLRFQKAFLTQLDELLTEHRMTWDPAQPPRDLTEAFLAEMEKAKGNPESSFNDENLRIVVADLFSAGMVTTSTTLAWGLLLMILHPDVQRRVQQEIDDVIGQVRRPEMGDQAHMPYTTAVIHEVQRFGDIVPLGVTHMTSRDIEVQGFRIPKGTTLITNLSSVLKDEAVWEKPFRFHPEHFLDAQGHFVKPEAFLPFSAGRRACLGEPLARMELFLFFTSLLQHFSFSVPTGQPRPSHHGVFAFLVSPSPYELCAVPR
T2 sequence (P10635 whole entry): as above
T6 sequence (P33261 whole entry): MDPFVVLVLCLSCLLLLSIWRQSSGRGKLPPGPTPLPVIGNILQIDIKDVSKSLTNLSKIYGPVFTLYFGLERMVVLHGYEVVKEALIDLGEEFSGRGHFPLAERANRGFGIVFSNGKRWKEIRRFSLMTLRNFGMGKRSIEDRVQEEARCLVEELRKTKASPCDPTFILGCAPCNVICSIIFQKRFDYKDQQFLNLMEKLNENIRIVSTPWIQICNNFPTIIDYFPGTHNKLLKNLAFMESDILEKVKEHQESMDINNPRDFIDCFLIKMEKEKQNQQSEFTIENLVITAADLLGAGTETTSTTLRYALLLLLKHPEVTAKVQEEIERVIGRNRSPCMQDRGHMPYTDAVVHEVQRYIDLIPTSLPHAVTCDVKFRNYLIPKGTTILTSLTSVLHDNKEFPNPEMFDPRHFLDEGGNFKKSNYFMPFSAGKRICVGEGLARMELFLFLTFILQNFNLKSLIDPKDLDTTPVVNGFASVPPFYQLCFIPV
Sequence of Cytochrome P450 2C19 (P33261 whole entry): as above

In the case of `CC(c1ccc2ncc(-c3cnn(C)c3)cc2c1)n1nnc2ncc(-c3ccc(C(N)=O)c(F)c3)nc21` (stereo unspecified), the results for the IC50 in the series with NCI-H1993 and in the series on SNU-5 were 0.9 nM and 0.7 nM, respectively. The remaining at 0.5 h, 1 µM in series [1] was determined as 98%; in series [8], 120%. For the same compound, the TDI entry on Cytochrome P450 2C9 [2], at Cytochrome P450 3A4 [5], on Cytochrome P450 2D6 [12] and on Cytochrome P450 1A2 was “Active” in each case. Besides, the inhibition at 20 min, 10 µM at CYP2D6 [3], at CYP3A4 [6], at CYP1A2 [9], on CYP2C19 [11] and at CYP2C9 [14] was < 50% each time. For the same compound, in the series on Liver [4], the Drug recovery stood at 128%. Also, the microsomal CLint at 1 µM in [7] is 10 µL/min/mg; in series [10] it was 30 µL/min/mg; in series [13], 3 µL/min/mg.
`CC(c1c(F)cc2ncc(-c3cnn(C)c3)cc2c1F)n1nnc2ncc(-c3ccncc3)nc21` (stereo unspecified): the results for the IC50 in the series with NCI-H1993 and in the series on SNU-5 were 0.2 nM and 1.2 nM, respectively. Besides, the remaining at 0.5 h, 1 µM in series [1] is 99%; in series [17], 98%; in [8], 101%. Besides, the inhibition at 10 µM on CYP2C9 [15], at CYP3A4 [18], at CYP2C19 [20], at CYP2D6 [21] and on CYP1A2 [22] was < 50% throughout. The “inhibition (INH)” value at Cytochrome P450 2D6 [16], on Cytochrome P450 3A4 [19], on Cytochrome P450 2C19 and at Cytochrome P450 2C9 [23] was “Active” throughout. In addition, the values for the microsomal CLint at 1 µM in [7], in series [10] and in series [13] were 26 µL/min/mg, 106 µL/min/mg and 9 µL/min/mg, respectively.
On to `CC(c1ccc2ncc(-c3cnn(C)c3)cc2c1)n1nnc2ncc(-c3cnn(C)c3)nc21` (stereo unspecified), for which the remaining at 0.5 h, 1 µM in [1] worked out at 79%; in series [17] it was 115%. For the same compound, the microsomal CLint at 1 µM in [7] is 22 µL/min/mg; in series [10], 42 µL/min/mg; in series [13], 12 µL/min/mg. The same compound displayed a Drug recovery in the series with Liver [24] of 123%. In the series with SNU-5, this compound showed an IC50 of 0.5 nM.

The IC50 is the concentration at which inhibition is half-maximal. In general, inhibition refers to the share of the control response that was lost under treatment.

The values above are taken from ChEMBL document CHEMBL4020721 (Eur J Med Chem, 2017).
